Sampled rows, rich in hits. Any-hit rate of the full collection: about 2.9%.
NS3 helicase inh = inhibitors of HCV NS3 helicase, primary screen, biochemical, Cy5 molecular beacon fluorescence; Hepatitis C virus NS3 helicase; NS3 helicase DNA unwinding; inhibition, % at 10.9 µM; actives 0.56% (n = 290,000); AID 1800, 2009;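 active = inhibition above the mean of all tested compounds plus 3 SD, set per campaign, cut at about 35% in these data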;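 also: 0% = DMSO wells and 100% = thioflavine S control wells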
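Compound dosing – single dose, 10.9 µM nominal final, DMSO 0.8% final · System – NS3 helicase fragment of HCV · Buffer or medium – MOPS pH 6.5, MgCl2, DTT, Tween20, BSA · Signal – Cy5 beacon fluorescence read at start and 1 h · Also added – annealed dual-labelled DNA beacon duplex, ATP-started · Schedule – 1 h at 25 °C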
APOBEC3G inh = APOBEC3G DNA deaminase inhibitors, primary screen, biochemical, fluorescence, single-stranded DNA substrate, uHTS; DNA dC->dU-editing enzyme APOBEC-3G (Homo sapiens), Q9HC16; recombinant A3G, ssDNA deamination FAM/TAMRA fluorescence; inhibition, % at 20 µM; actives 0.28% (n = 330,000); AID 493012, 2011;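 active = inhibition of at least 40% at 20 µM, with no more than 30% in the related APOBEC3A deaminase screen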;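 also: plate controls were DMSO wells with A3G for no effect and wells lacking A3G enzyme for full effect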
HCV core dimer = inhibitors of HCV core protein dimerization, primary screen, biochemical, TR-FRET, high-throughput; TR-FRET GST/Flag-core106 dimerization, 1536-well; actives 0.33% (n = 300,000); inhibition, % at 5 µM;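 active = inhibition above the mean of all tested compounds plus 3 SD, set per screening campaign, cut at about 45% in these data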
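System: GST-tagged and Flag-tagged HCV core protein residues 1-106 / Input: core106 proteins, GST 13.5 nM and Flag 17 nM / Buffer or medium: KF-containing HEPES buffer, pH 7.45, DTT, CHAPS, BSA / Probe or stimulus: Eu-anti-GST and XL665-anti-Flag labelled anti-tag antibodies / Schedule: 4 h, 22.5 °C incubation / Technique: TR-FRET 671 and 617 nm emission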
PRMT1 FP inh = PRMT1 methyltransferase inhibitors, primary screen, biochemical, fluorescence polarization; recombinant PRMT1, activity-based probe fluorescence polarization; inhibition, % at 2.79 µM; actives 1.3% (n = 370,000);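 active = inhibition above about 21% made by adding two undisclosed values, limit read from the data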
APOBEC3A inh = APOBEC3A ssDNA deaminase inhibitors, primary screen, selectivity assay for APOBEC3G inhibitor project, biochemical, FAM/TAMRA oligo cleavage fluorescence. DNA dC->dU-editing enzyme APOBEC-3A (Homo sapiens), P31941. recombinant A3A, FAM/TAMRA ssDNA deamination fluorescence. inhibition, % at 20 µM. actives 0.41% (n = 330,000);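 active = at least 40% inhibition at 20 µM here, with at most 30% in a related deaminase screen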;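 also: plate controls were A3A with DMSO for no effect and wells lacking A3A enzyme for full effect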
ABHD5-PLIN5 inh = ABHD5-PLIN5 interaction inhibitors, primary screen, cell lysate, split luciferase complementation, luminescence; actives 0.78% (n = 360,000); Perilipin-5 (Homo sapiens) + 1-acylglycerol-3-phosphate O-acyltransferase ABHD5 (Homo …; Split G. princeps luciferase complementation, 4 h; inhibition, % at 4 µM;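 active = inhibition above the mean inhibition across every tested compound plus 3 SD, cut at about 22% in these data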;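 also: 0% = DMSO only wells and the 100% control is not disclosed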
Target sequence (Q00G26 whole entry, looked up): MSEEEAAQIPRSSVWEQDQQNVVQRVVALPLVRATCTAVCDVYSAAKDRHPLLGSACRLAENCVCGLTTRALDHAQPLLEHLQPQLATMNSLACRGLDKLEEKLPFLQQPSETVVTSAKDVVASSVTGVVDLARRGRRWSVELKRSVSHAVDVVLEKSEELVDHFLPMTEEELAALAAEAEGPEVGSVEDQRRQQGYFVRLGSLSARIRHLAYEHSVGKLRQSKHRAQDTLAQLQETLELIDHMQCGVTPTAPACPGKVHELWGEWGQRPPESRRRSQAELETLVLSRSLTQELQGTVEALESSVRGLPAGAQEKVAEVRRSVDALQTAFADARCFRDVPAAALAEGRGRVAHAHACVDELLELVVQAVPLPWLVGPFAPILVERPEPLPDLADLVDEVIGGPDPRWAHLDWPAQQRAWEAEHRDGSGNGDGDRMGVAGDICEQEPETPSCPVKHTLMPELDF
Target sequence (Q8WTS1 whole entry, looked up): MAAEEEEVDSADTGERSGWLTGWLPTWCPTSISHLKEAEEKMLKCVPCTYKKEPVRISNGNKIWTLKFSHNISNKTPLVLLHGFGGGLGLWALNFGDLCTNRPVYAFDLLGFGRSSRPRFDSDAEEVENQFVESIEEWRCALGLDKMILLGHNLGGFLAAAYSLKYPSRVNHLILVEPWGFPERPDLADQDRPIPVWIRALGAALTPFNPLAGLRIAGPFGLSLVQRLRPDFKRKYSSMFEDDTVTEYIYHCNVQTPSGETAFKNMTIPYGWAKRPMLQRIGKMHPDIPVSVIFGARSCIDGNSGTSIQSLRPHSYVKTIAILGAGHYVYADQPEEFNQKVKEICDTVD
Numbers without * were called inactive; / = no result given.

SMILES	NS3 helicase inh	APOBEC3G inh	HCV core dimer	PRMT1 FP inh	APOBEC3A inh	ABHD5-PLIN5 inh
Oc1ccc(/C=N/Nc2ccc(Cl)nn2)c(O)c1O	21.9	31.0	-21.8	57.6*	18.1	-14.8
CCOC(=O)c1[nH]c(=S)n(Cc2ccccc2)c1C(=O)OCC	/	/	/	7.1	/	-0.4
O=C1N[C@@H](Cc2ccccc2)C(=O)N2[C@H]1C[C@]1([C@]34C[C@H]5C(=O)N[C@@H](Cc6ccccc6)C(=O)N5[C@H]3N(S(=O)(=O)c3ccccc3)c3ccccc34)c3ccccc3N(S(=O)(=O)c3ccccc3)[C@H]21	/	5.5	60.1*	-1.2	0.3	21.4
S=C1Nc2ccccc2CS1	/	/	/	4.2	/	7.2
COc1ccc(-n2c(=O)cc(N3CCOCC3)[nH]c2=O)cc1	-1.0	-4.7	-0.6	2.6	-3.2	6.5
O=C(Nc1ccc(S(=O)(=O)Nc2ncccn2)cc1)c1ccc2ncsc2c1	13.5	-2.7	10.2	23.9*	7.5	-6.8
CCc1cccc2c1NC(=O)[C@]21[C@@H]2C(=O)N(Cc3ccccc3)C(=O)[C@@H]2[C@@H]2CCCN21	-3.4	-5.3	54.9*	1.7	-3.8	0.7
O=C(c1ccc(N2CCN(C(=O)c3cccc(F)c3)CC2)cc1)c1cccc(F)c1	-2.5	-2.9	9.7	-0.1	0.1	-0.2
CCc1cccc(C)c1NC(=O)COC(=O)CNS(=O)(=O)/C=C/c1ccccc1	14.4	-6.9	-3.5	-0.9	-5.3	3.7
O=C1CSC(c2nn(-c3ccccc3)cc2-c2cc3ccccc3oc2=O)N1Cc1ccco1 (stereo not drawn)	-10.1	3.9	16.2	1.3	3.6	22.8*
O=C(OCC(=O)N1CCN(C(=O)c2ccco2)CC1)c1cc(-c2ccco2)nc2ccccc12	5.8	56.8	68.4*	/	63.4	23.9*
CC(=O)Oc1ccccc1Cn1c(C)c(C(=O)NCc2ccccc2C(F)(F)F)sc1=O	/	/	/	-4.4	/	-4.6
Cn1c(=O)c([N+](=O)[O-])c(Cl)c2ccccc21	-1.6	/	/	17.8	/	33.6*
Cc1ccc(S(=O)(=O)Nc2ccc(O)c3ccccc23)c(C)c1	18.2	/	/	12.6	/	-6.4
CC(=O)Nc1ccc(C(=S)NCCCO)cc1	9.8	6.5	2.1	22.0*	-0.4	-6.3
CCOc1ccc(N=CC2=C(O)CC(c3ccco3)CC2=O)cc1 (stereo not drawn)	3.7	-6.7	0.8	-1.0	1.1	-2.8
O=C(CNc1ccc2ccccc2c1)N/N=C/c1ccccn1	-3.4	-5.0	2.3	4.3	-4.3	3.2
C[C@H]1[C@H](c2ccccc2)Oc2ccc(Cl)cc2S(=O)(=O)N1C[C@@H]1CCCN1C(=O)OC(C)(C)C	/	/	/	-3.9	/	/
Cc1ccc(/C=C2/SC(=S)N(CC(=O)Nc3ncc(Cc4ccc(C)cc4)s3)C2=O)cc1	3.7	-1.8	69.9*	1.3	-2.2	-4.4
Cc1cccc(N2C(=O)CC(Sc3nc(-c4ccccc4)c4cc(Cl)ccc4n3)C2=O)c1 (stereo not drawn)	-6.4	0.7	5.8	3.1	-0.8	2.3
O=C(O)CSc1cc(C(=O)c2cc(F)ccc2O)cn2c(=O)c3c(-c4ccccc4)csc3nc12	22.7	-4.2	51.8*	5.4	-7.9	-0.1
COC(=O)C(Cc1ccccc1)OS(N)(=O)=O (stereo not drawn)	13.0	-12.3	-15.2	0.4	-3.7	-3.1
Cc1ccc(-c2nn(-c3ccccc3)cc2CO)o1	5.7	0.2	-0.8	24.7*	-5.5	-0.5
COc1cccc(/C=N/NC(=O)c2nc(-c3ccccc3)cc(-c3ccccc3)n2)c1	-4.1	-3.2	49.5*	1.4	-1.7	-0.4
CCc1cc(SC#N)cc(C)c1NC(=O)CCl	2.1	-12.0	-0.9	30.7*	-4.4	-23.3
SMILES	NS3 helicase inh	APOBEC3G inh	HCV core dimer	PRMT1 FP inh	APOBEC3A inh	ABHD5-PLIN5 inh
Cc1ccc(NC(=O)CCS(=O)(=O)c2cccc3nonc23)cc1	6.6	-7.3	-2.2	1.7	-0.7	2.9
COC[C@H]1CCCN1c1ccc2c(c1)O[C@@H](COCc1ccccc1)CN([C@@H](C)c1ccccc1)S2(=O)=O	/	/	/	-2.1	/	-0.4
COc1ccc(/C=C(\NC(=O)c2ccc([N+](=O)[O-])cc2)C(=O)NCCCN2CCOCC2)cc1	-8.4	-6.0	-2.7	-2.7	-2.7	0.0
O=C(NCCO)c1ccc(-c2cnc3cccnn23)cc1	/	/	/	-3.3	/	-10.4
COc1ccc(CCNC(=O)c2ccc3ccccc3n2)cc1	0.2	-4.9	2.9	5.8	-0.7	-7.0
O=C(CN1C(=O)NC2(CCCc3ccccc32)C1=O)NCc1ccc(Cl)cc1Cl (stereo not drawn)	-12.5	-5.1	-3.5	-0.5	8.4	-0.7
O=C(NCc1ccc2c(c1)OCO2)C1CCN(S(=O)(=O)c2ccc(F)cc2)CC1	-2.7	-4.7	-0.1	3.1	-3.0	-1.3
CCn1c(CCNC(=O)c2cccs2)nnc1SCC(=O)c1ccc(OC)cc1	2.3	29.2	1.6	22.4*	-7.5	-8.9
O=C(CSc1nnc(NC(=O)c2ccccc2Cl)s1)Nc1ccc2c(c1)oc1ccccc12	-1.1	-22.9	49.2*	-0.9	-0.8	/
COc1ccc(-[n+]2c(C)cc(/C=C3\Sc4ccccc4N3C)cc2C)cc1	-33.3	16.5	-27.9	24.3*	23.3	17.1
COc1ccc(NC(=S)Nc2cccc(Cl)c2)cc1OC	0.1	-5.5	2.4	24.4*	3.6	-12.8
Cc1cccc(/C=N/n2c(-c3cc(-c4ccccc4)n[nH]3)n[nH]c2=S)c1	-0.5	19.8	-0.4	4.3	-2.7	-7.2
CCOC(=O)C1=C(C(=O)OCC)C2N(Cc3ccc(C(F)(F)F)cc3)c3ccccc3[C@@]23C[C@@H](C(=O)OC)N(S(=O)(=O)c2ccc(OC)cc2)C3=N1 (stereo partly drawn)	/	/	/	1.1	/	/
COc1ccc(C(CNC(=O)C(C)(C)Oc2ccc(Cl)cc2)N2CCOCC2)cc1 (stereo not drawn)	/	/	/	-2.9	/	-2.5
Cc1ccc(-c2csc(NC(=O)c3cccc(N4C(=O)CCC4=O)c3)n2)o1	-7.2	10.2	-20.0	/	-5.2	22.2*
O=C(O)c1cc(S(=O)(=O)Nc2ccc3cn[nH]c3c2)ccc1O	/	-2.1	/	1.8	-0.2	-6.4
Cc1ccc(-c2cc(C(=O)NN=Cc3cccc4ccccc34)[nH]n2)cc1C	/	/	/	-6.3	/	/
COc1cc(/C=C/C(=O)c2ccc(O)cc2)ccc1OCC#N	-7.9	-10.1	2.0	3.1	2.8	18.4
O=C1Cc2ccccc2C(=O)N1Nc1ccccc1	/	/	/	0.6	/	-9.5
